Laboratory results from ChEMBL document CHEMBL5252633, “Quinazolinone-1,2,3-triazole-acetamide conjugates as potent α-glucosidase inhibitors: synthesis, enzyme inhibition, kinetic analysis, and molecular docking study” (RSC Med Chem, 2023).
pIC50: −log10 of the molar value. The source made the active and inactive calls. The calls are words filed in the database; no cut-off is given here.

Key:
[1] = biological target: Maltase-glucoamylase (Homo sapiens) (UniProt O43451); experiment: Inhibition of alpha-glucosidase (unknown origin) assessed as change in Vmax using p-nitrophenyl-alpha D-glucopyranoside as substrate by Lineweaver-Burk plot analysis
How it was run: (§1)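 Initial rates were measured with p-nitrophenyl α-D-glucopyranoside at 1–16 mM and inhibitor at 0, 1.2, 2.4 and 4.8 μM. Lineweaver–Burk plots (1/V against 1/[S]) at each inhibitor level gave Km and Vmax. Ki was estimated from a plot of Km against inhibitor concentration.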

[2] = biological target: Maltase-glucoamylase (Homo sapiens) (UniProt O43451); experiment: Inhibition of alpha-glucosidase (unknown origin) assessed as increase in Km using p-nitrophenyl-alpha D-glucopyranoside as substrate by Lineweaver-Burk plot analysis; how it was run: as §1
[3] = biological target: T1, Pancreatic triacylglycerol lipase (Homo sapiens, UniProt P16233); experiment: Inhibition of pancreatic lipase (unknown origin)
T1 sequence (P16233 whole entry): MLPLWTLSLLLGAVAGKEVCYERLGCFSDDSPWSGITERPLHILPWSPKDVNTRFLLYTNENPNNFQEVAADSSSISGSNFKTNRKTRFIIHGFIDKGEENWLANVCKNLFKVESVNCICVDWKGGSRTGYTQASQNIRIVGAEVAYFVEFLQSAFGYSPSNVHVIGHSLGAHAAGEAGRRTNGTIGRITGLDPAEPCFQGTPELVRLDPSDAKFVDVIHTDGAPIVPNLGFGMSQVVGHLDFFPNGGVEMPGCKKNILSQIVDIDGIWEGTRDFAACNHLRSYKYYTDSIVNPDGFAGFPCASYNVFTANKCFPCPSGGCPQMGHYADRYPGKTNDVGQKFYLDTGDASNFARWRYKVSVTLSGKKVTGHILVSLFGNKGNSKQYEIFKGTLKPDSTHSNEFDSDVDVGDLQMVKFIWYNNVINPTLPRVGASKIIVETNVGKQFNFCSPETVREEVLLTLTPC

Alpha-glucosidase [4] = biological target: T2, Alpha-glucosidase (Saccharomyces cerevisiae S288c, UniProt P53341+P38158+P07265); experiment: Inhibition of Saccharomyces cerevisiae alpha-glucosidase assessed as inhibition constant using p-nitrophenyl-alpha D-glucopyranoside as substrate preincubated for 15 mins followed by substrate addition and measured after 20 mins by Lineweaver-burk plot analysis; type: protein assay
Alpha-glucosidase [5] = biological target: T2, Alpha-glucosidase; experiment: Inhibition of Saccharomyces cerevisiae alpha-glucosidase using p-nitrophenyl-alpha D-glucopyranoside as substrate preincubated for 15 mins followed by substrate addition and measured after 20 mins by spectrophotometer assay; type: protein assay

Maltase-glucoamylase (Homo sapiens), sequence (O43451 whole entry, looked up): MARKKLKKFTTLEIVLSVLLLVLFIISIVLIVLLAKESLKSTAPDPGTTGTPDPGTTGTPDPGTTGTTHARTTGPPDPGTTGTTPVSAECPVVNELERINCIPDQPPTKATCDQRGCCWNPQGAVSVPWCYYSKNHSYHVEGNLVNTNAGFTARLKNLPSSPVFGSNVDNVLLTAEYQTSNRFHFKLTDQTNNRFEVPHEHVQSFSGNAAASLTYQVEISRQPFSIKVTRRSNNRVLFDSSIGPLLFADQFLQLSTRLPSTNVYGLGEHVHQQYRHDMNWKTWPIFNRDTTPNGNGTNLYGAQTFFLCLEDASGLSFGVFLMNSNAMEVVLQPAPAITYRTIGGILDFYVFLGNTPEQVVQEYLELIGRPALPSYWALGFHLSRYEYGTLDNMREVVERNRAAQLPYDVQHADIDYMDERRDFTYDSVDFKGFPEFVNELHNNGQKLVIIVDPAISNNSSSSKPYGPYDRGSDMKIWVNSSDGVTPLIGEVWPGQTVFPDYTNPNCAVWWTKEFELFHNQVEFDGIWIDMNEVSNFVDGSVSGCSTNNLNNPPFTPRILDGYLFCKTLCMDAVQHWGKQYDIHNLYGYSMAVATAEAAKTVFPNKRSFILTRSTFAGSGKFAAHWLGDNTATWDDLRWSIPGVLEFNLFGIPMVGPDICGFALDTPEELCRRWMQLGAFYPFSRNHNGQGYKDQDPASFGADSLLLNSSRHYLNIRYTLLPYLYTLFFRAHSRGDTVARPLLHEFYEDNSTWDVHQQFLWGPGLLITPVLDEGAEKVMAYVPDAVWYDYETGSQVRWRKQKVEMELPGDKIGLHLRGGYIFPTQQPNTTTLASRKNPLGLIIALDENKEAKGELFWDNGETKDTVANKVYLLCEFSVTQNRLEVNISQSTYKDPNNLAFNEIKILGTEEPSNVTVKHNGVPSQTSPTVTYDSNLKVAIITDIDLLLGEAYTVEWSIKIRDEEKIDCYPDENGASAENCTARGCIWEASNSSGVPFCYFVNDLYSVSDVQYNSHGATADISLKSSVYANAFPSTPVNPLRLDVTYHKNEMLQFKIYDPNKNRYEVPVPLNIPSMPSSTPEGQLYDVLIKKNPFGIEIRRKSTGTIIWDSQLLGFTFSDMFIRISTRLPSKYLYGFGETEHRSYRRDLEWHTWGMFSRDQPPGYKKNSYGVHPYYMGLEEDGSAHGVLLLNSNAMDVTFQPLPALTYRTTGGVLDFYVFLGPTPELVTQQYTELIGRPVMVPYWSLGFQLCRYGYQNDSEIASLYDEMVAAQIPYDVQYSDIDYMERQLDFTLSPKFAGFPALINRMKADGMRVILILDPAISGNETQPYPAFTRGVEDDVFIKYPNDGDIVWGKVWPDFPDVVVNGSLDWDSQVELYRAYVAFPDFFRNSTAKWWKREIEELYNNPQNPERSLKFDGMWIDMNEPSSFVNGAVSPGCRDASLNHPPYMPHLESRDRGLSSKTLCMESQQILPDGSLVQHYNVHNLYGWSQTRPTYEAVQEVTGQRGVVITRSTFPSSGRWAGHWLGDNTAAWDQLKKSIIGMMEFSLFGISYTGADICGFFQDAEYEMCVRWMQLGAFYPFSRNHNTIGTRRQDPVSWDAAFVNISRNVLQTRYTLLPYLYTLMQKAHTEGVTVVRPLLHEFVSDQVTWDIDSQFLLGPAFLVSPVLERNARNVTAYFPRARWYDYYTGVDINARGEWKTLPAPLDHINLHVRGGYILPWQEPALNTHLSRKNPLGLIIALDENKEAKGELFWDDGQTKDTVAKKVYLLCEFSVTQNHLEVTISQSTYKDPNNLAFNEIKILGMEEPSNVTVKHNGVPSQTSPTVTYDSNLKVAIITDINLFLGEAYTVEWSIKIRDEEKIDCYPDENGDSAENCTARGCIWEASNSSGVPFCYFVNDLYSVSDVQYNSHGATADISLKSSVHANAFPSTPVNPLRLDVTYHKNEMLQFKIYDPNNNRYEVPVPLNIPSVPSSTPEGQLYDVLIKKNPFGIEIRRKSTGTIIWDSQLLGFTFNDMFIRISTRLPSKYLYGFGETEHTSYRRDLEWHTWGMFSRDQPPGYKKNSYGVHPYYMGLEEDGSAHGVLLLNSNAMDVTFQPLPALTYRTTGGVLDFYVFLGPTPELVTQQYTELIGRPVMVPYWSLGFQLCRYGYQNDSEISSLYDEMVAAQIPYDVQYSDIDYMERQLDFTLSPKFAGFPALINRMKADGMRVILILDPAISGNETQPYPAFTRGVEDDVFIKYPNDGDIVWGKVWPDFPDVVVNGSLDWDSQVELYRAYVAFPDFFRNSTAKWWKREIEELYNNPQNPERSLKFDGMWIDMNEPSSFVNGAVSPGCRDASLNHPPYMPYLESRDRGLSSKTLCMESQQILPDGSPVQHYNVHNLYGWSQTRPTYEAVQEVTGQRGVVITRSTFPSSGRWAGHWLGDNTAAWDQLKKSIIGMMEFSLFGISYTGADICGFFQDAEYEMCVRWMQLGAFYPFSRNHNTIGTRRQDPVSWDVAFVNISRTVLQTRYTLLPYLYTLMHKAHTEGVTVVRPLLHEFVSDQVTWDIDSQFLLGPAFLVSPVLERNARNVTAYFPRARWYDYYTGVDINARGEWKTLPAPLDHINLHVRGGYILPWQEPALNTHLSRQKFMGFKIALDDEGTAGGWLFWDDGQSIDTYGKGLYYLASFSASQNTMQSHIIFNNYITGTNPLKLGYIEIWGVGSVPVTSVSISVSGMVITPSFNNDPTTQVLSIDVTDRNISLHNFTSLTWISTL

Cc1ccc(NC(=O)Cn2cc(COc3ccc(C4Nc5ccccc5C(=O)N4Nc4ccccc4)cc3)nn2)c(C)c1 (stereo not given)
inhibition [1]: inactive
inhibition [2]: Active

O=C(Cn1c(Cc2ccc(Br)cc2)nc2ccccc2c1=O)NNC(=O)c1cc2ccccc2oc1=O
pIC50 [3]: 5.55

O=C(Cn1c(-c2ccc(Cl)cc2)nc2ccccc2c1=O)N/N=C\c1cn(-c2ccccc2)nc1-c1ccc(Br)cc1
Ki (Alpha-glucosidase [4]): 56 µM
IC50 (Alpha-glucosidase [5]): 60.5 µM
